Data from ChEMBL document CHEMBL4834402, “Discovery of TAK-981, a First-in-Class Inhibitor of SUMO-Activating Enzyme for the Treatment of Cancer” (J Med Chem, 2021).
In brackets after ≈: the same amount, converted by molar mass. Values belong to the compound of their own block, whether it stands above or below them.

How the values were obtained:
[1] = Inhibition of UAE (unknown origin) using Ub as substrate incubated for 60 mins in presence of ATP and PPi by pyrophosphate exchange assay; parameters: species or system Homo sapiens
In short: (§1)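 Pyrophosphate exchange assay of E1 activity at 1 mM ATP. Substrates were SUMO1 or SUMO2 for SAE, Ub for UAE and Nedd-8 for NAE.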

SUMO-activating enzyme [2] = target: T1, SUMO-activating enzyme (Homo sapiens, UniProt Q9UBT2); experiment: Inhibition of SAE (unknown origin) using SUMO1 as substrate incubated for 60 mins in presence of ATP and PPi by pyrophosphate exchange assay; format: protein-complex assay; in short: as §1
T1 sequence (Q9UBE0 whole entry): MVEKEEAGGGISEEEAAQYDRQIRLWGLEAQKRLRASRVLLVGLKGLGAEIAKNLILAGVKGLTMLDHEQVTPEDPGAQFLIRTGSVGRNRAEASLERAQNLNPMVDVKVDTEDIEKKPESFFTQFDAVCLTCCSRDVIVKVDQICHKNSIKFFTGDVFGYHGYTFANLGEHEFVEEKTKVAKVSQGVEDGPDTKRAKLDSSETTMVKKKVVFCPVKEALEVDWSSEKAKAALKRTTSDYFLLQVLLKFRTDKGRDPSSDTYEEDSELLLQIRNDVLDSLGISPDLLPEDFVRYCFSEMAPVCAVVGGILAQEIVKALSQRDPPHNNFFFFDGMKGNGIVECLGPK
T1 sequence (Q9UBT2 whole entry): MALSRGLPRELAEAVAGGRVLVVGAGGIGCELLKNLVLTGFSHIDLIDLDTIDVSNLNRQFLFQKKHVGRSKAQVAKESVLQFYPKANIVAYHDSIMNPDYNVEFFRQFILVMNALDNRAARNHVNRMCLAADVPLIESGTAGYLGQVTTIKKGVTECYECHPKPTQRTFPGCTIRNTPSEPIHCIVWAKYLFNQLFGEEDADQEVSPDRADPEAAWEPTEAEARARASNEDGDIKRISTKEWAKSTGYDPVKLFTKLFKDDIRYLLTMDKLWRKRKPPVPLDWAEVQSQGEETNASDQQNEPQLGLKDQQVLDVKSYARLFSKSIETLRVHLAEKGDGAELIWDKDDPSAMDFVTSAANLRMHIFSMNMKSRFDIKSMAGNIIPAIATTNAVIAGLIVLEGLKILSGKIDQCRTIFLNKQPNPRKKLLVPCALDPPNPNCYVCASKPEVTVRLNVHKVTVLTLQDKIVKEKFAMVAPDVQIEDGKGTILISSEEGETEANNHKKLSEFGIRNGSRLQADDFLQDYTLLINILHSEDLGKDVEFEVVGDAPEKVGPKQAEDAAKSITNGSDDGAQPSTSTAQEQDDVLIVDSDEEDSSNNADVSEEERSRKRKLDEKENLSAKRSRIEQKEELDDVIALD

SUMO-activating enzyme [3] = target: T1, SUMO-activating enzyme; experiment: Inhibition of SAE in human HCT116 cells assessed as reduction in redistribution of SUMO2/3 proteins from nucleus to cytosol incubated for 4 hrs by immunofluorescence assay; format: cell-based, HCT-116
In short: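 HCT-116 cells exposed to compound across a concentration range for 4 h, then stained with anti-SUMO2/3 monoclonal antibody. Automated imaging scored the nuclear (inner) to cytoplasmic (outer) SUMO2/3 ratio. IC50 taken from the dose response.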

SUMO-activating enzyme [4] = target: T1, SUMO-activating enzyme; experiment: Inhibition of SAE (unknown origin) using SUMO2 as substrate incubated for 60 mins in presence of ATP and PPi by pyrophosphate exchange assay; format: protein-complex assay; in short: as §1
NEDD8 activating enzyme [5] = target: T2, NEDD8 activating enzyme (Homo sapiens, UniProt Q8TBC4); experiment: Inhibition of recombinant NAE (unknown origin) in presence of ATP at Km concentration by HTRF assay; format: protein-complex assay
T2 sequence (Q8TBC4 whole entry): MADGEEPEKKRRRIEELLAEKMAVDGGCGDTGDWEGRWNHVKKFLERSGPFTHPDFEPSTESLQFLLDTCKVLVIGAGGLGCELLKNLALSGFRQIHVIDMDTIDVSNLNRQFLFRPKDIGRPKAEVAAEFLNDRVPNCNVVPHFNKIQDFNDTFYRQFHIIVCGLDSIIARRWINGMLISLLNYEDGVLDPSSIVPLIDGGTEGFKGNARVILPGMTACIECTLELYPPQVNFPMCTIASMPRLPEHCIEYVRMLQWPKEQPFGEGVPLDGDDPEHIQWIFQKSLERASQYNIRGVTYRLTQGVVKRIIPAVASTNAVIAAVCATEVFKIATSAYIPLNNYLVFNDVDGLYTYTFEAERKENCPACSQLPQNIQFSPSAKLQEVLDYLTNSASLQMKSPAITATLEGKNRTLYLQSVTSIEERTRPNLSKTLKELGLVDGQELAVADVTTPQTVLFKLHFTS
T2 sequence (Q13564 whole entry): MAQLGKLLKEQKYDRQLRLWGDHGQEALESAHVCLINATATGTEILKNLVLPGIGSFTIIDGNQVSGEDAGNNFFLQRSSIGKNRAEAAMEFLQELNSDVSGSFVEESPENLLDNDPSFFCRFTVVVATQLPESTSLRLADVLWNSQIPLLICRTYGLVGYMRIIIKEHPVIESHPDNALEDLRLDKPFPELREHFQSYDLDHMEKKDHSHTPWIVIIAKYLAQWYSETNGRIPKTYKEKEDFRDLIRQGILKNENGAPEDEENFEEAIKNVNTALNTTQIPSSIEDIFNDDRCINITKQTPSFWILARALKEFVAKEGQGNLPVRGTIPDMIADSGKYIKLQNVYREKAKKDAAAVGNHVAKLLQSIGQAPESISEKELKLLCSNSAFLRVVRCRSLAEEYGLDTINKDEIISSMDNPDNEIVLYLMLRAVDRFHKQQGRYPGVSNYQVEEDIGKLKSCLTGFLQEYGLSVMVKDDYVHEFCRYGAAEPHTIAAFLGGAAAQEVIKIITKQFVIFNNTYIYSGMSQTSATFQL

NEDD8 activating enzyme [6] = target: T2, NEDD8 activating enzyme; experiment: Inhibition of NAE in human HCT116 cells assessed as reduction in conjugation of Nedd8 […] by Western blot analysis; format: cell-based, HCT-116
In short: (§2)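 HCT116 cells, quantitative Western blot of E2–UBL conjugates. Read-outs were SUMO–UBC9 for SAE, ubiquitin–[…] for UAE and Nedd-8–[…] for NAE.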

SUMO-activating enzyme [7] = target: T1, SUMO-activating enzyme; experiment: Inhibition of SAE in human HCT116 cells assessed as reduction in conjugation of SUMO proteins to UBC9 by Western blot analysis; format: cell-based, HCT-116; in short: as §2
NEDD8 activating enzyme [8] = target: T2, NEDD8 activating enzyme; experiment: Inhibition of NAE (unknown origin) using Nedd-8 as substrate incubated for 60 mins in presence of ATP and PPi by pyrophosphate exchange assay; format: protein-complex assay; in short: as §1
[9] = Inhibition of UAE in human HCT116 cells assessed as reduction in conjugation of ubiquitin to […] by Western blot analysis; format: cell-based; settings: hct-116; in short: as §2
[10] = Inhibition of recombinant UAE (unknown origin) in presence of ATP at Km concentration by HTRF assay; parameters: species or system Homo sapiens
SUMO-activating enzyme [11] = target: T1, SUMO-activating enzyme; experiment: Inhibition of recombinant SAE (unknown origin) assessed as reduction in transfer of SUMO1 to UBC9 using SUMO1 as a substrate in presence of ATP at Km concentration by HTRF assay; format: protein-complex assay
In short: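 HTRF transthiolation assay measuring transfer of SUMO1 to UBC9, the E2 for SAE.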

[12] = AUC in rat plasma at 10 mg/kg, po; format: ADME, organism-based; parameters: dose 10 mg/kg
[13] = Clearance in rat plasma at 1 mg/kg, iv; format: ADME, organism-based; settings: in vivo
HCT-116 = experiment: Cytotoxicity against human HCT116 cells assessed as reduction in cell viability after 72 hrs by CellTiter-Glo luminescent assay; format: functional, cell-based; settings: HCT-116, 72 h
OCI-Ly10 = experiment: Cytotoxicity against human OCI-LY10 cells assessed as reduction in cell viability after 72 hrs by CellTiter-Glo luminescent assay; format: functional, cell-based; settings: OCI-Ly10, 72 h
Carbonic anhydrase 2 = Carbonic anhydrase 2 (Homo sapiens, UniProt P00918); experiment: Inhibition of recombinant human CA2 expressed in Escherichia coli using fluorescein diacetate as substrate at […] by fluorometric esterase assay
[14] = Oral bioavailability in rat blood at 10 mg/kg; format: ADME, organism-based
[15] = Oral bioavailability in rat plasma at 10 mg/kg; format: ADME, organism-based
[16] = Dissociation constant , pKa of the compound; format: physicochemical
[17] = Efflux ratio of apparent permeability across basolateral to apical side over apical to basolateral side in human Caco-2 cells; format: ADME, cell-based
[18] = AUC in rat blood at 1 mg/kg, iv; format: ADME, organism-based; parameters: dose 1 mg/kg
[19] = Volume of distribution at steady state in rat blood at 1 mg/kg, iv; format: ADME, organism-based; settings: read-out: Vdss
[20] = Apparent permeability across apical to basolateral side in human Caco2 cells; format: ADME, cell-based; settings: Caco-2
[21] = Clearance in rat blood at 1 mg/kg, iv; format: ADME, organism-based; settings: in vivo
[22] = Apparent permeability across basolateral to apical side in human Caco2 cells; format: ADME, cell-based; settings: Caco-2
[23] = AUC in rat blood at 10 mg/kg, po; format: ADME, organism-based; parameters: dose 10 mg/kg
Carbonic anhydrase 1 = Carbonic anhydrase 1 (Homo sapiens, UniProt P00915); experiment: Inhibition of human erythrocyte CA1 using fluorescein diacetate as substrate at […] by fluorometric esterase assay
Sequence of Carbonic anhydrase 1 (P00915 whole entry): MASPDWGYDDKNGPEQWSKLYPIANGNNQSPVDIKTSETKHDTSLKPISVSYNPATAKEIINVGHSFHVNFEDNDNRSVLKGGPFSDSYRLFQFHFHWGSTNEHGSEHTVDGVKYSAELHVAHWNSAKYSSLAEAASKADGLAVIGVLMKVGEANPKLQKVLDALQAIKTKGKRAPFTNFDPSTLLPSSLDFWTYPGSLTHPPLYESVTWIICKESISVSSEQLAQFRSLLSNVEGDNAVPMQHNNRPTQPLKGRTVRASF

[24] = Lipophilicity, logD of compound at pH 7.4; format: physicochemical; settings: buffer
[25] = Half life in rat blood at 1 mg/kg, iv; format: ADME, organism-based
[26] = Half life in rat plasma at 1 mg/kg, iv; format: ADME, organism-based
[27] = Volume of distribution at steady state in rat plasma at 1 mg/kg, iv; format: ADME, organism-based; settings: read-out: Vdss
[28] = Solubility of compound in 10% hydroxypropyl-beta-cyclodextrin after 24 hrs; format: physicochemical
[29] = AUC in rat plasma at 1 mg/kg, iv; format: ADME, organism-based; parameters: dose 1 mg/kg

- IC50 [1]: 1100 nM
- IC50 (NEDD8 activating enzyme [5]): 29 nM
- IC50 (NEDD8 activating enzyme [6]): 1400 nM
- IC50 (NEDD8 activating enzyme [8]): 300 nM
- IC50 [9]: 410 nM
- IC50 [10]: 58 nM
Compound: NS(=O)(=O)OC[C@H]1C[C@@H](Nc2ncncc2C(=O)c2ccn(Cc3ccccc3)n2)[C@H](O)[C@@H]1O
- IC50 (SUMO-activating enzyme [2]): 6 nM
- IC50 (SUMO-activating enzyme [3]): 26 nM
- IC50 (SUMO-activating enzyme [4]): 50 nM
- IC50 (SUMO-activating enzyme [7]): 6 nM
- IC50 (SUMO-activating enzyme [11]): 1 nM

- AUC [12]: 0.6 µM·h
- clearance [13]: 86.7 mL/min/kg
- IC50 (Carbonic anhydrase 2): 10 nM
- bioavailability [14]: 19%
- bioavailability [15]: 18%
- pKa [16]: 3.5
- IC50 (NEDD8 activating enzyme [5]): 386 nM
- efflux ratio [17]: > 16
- AUC [18]: 12.5 µM·h
- Vd [19]: 0.2 L/kg
- Papp A→B [20]: 4 ×10⁻⁶ cm/s
- clearance [21]: 1.67 mL/min/kg
- Papp B→A [22]: 64 ×10⁻⁶ cm/s
- AUC [23]: 24.1 µM·h
- IC50 (Carbonic anhydrase 1): 50 nM
- logD [24]: 1.9
- half-life [25]: 4 h
- IC50 [10]: > 1000 nM
- half-life [26]: 1.5 h
- Vd [27]: 5 L/kg
- solubility at 24 h [28]: 100 µg/mL (≈ 173 µM)
- AUC [29]: 0.3 µM·h
Compound: Cc1sc(C(=O)c2cncnc2N[C@@H]2C[C@H](COS(N)(=O)=O)[C@@H](O)C2)cc1C1OCCc2ccc(Cl)cc21 (stereo in doubt)
- IC50 (SUMO-activating enzyme [3]): 3 nM
- EC50 (HCT-116): 110 nM
- EC50 (OCI-Ly10): 4 nM
- IC50 (SUMO-activating enzyme [11]): 0.4 nM
